From ChEMBL document CHEMBL1156352, “New antiviral cassane furanoditerpenes from Caesalpinia minax” (J Nat Prod, 2001)
Values after ≈ are worked out from the molar mass of the structure shown.

Columns and labels:
[1] = Therapeutic index, ratio of TC50 for human Hep2 cells to IC50 for Parainfluenza virus type 3; type: cell-based, HEp-2; conditions: read-out: TI
Outline: (§1)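 Run in 96-well plates on Hep-2 cell monolayers, with ribavirin as positive control and an untreated infection control. Para3 virus suspension was added and CPE was scored under an inverted microscope. IC50 was the concentration that reduced CPE by 50% relative to virus control. TC50 was the concentration giving 50% cytotoxic effect.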

Human respirovirus 3 = assay: Antiviral activity against Parainfluenza virus type 3 infected in human Hep2 cells assessed as inhibition of virus-induced cytopathogenic effect; type: functional, organism-based; conditions: Human respirovirus 3, HEp-2; outline: as §1
[2] = Cytotoxicity against human Hep2 cells; type: cell-based, HEp-2; conditions: read-out: LC50 (the source's name)

Structure (SMILES)	selectivity ratio [1]	IC50 (Human respirovirus 3)	CC50 [2]
CO[C@]1(C)c2ccoc2C[C@H]2C1[C@@H](OC(C)=O)[C@H](OC(C)=O)[C@@]1(O)C(C)(C)CC[C@H](OC(C)=O)[C@]21C (stereo partly drawn) [CAESALMIN F]	17.5	7.8 µg/mL (≈ 15.4 µM)	136 µg/mL (≈ 269 µM)
CC(=O)O[C@@H]1[C@@H]2[C@H](Cc3occc3[C@]2(C)O)[C@@]2(C)[C@@H](OC(C)=O)CCC(C)(C)[C@]2(O)[C@H]1OC(C)=O [CAESALMIN D]	19.1	9.6 µg/mL (≈ 19.5 µM)	182 µg/mL (≈ 370 µM)
CC[C@H](/C=C/[C@@H](C)[C@H]1CC[C@H]2[C@@H]3CC=C4C[C@@H](O)CC[C@]4(C)[C@H]3CC[C@]12C)C(C)C [STIGMASTEROL]	3.6	37.5 µg/mL (≈ 90.9 µM)	137 µg/mL (≈ 331 µM)
C=C1c2ccoc2C[C@H]2[C@H]1[C@@H](OC(C)=O)[C@H](OC(C)=O)[C@@]1(O)C(C)(C)CC[C@H](OC(C)=O)[C@]21C [CAESALAMIN C]	23.9	8.2 µg/mL (≈ 17.3 µM)	196 µg/mL (≈ 414 µM)
CC1(C)CC[C@H](O)[C@]2(C)[C@H]3Cc4occc4[C@H]4C(=O)O[C@@H](C[C@@]12O)[C@@H]43 [CAESALMIN G]	3	14.8 µg/mL (≈ 42.7 µM)	44.7 µg/mL (≈ 129 µM)
CC(=O)O[C@@H]1[C@@H]2[C@H](Cc3occc3[C@@]2(C)O)[C@@]2(C)[C@@H](OC(C)=O)CCC(C)(C)[C@]2(O)[C@H]1OC(C)=O [CAESALMIN E]	16	10.3 µg/mL (≈ 20.9 µM)	165 µg/mL (≈ 335 µM)
